Results as given in ChEMBL document CHEMBL1275441, “Effect of impaired renal function on the pharmacokinetics of tomopenem (RO4908463/CS-023), a novel carbapenem” (Antimicrob Agents Chemother, 2008).

Assays:
[1] = Tmax in human with creatinine clearance of =< 30 ml/min at 1500 mg, iv administered as single dose; format: ADME, organism-based; conditions: in vivo
Procedure, shortened: (§1)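 Eight subjects per CL_CR group (Cockcroft-Gault) received 1,500 mg i.v. over 60 min. Plasma was sampled predose and from 1 to 48 h, mixed with equal-volume 0.5 M MOPS pH 6.0, frozen at −70°C light-protected, and assayed by a validated method. Parameters were derived noncompartmentally from actual times, with T_max taken from raw data as a median and CL/V_ss as means ± SD.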

Homo sapiens [2] = test: Drug excretion in human with creatinine clearance of 50-79 ml/min at 1500 mg, iv administered as single dose after 24 hrs; format: ADME, organism-based; conditions: in vivo
Procedure, shortened: (§2)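 After a single 1,500 mg i.v. infusion over 60 min, urine was collected 0–6, 6–12 and 12–24 h post-dose, with volume and pH recorded. Aliquots were mixed 1:1 with 0.5 M MOPS, protected from light and frozen at −70°C. Parent and metabolite were assayed by a validated method. CLR = Ae24/plasma AUC24. n = 8 per group, mean ± SD.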

[3] = Dose normalized excretion in human with creatinine clearance of 30-49 ml/min at 1500 mg, iv administered as single dose after 24 hrs; format: ADME, organism-based; conditions: in vivo, read-out: Activity; procedure, shortened: as §2
Homo sapiens [4] = test: Drug metabolism in human with creatinine clearance of => 80 ml/min assessed as RO4957463 Tmax at 1500 mg, iv administered as single dose; format: ADME, organism-based; conditions: in vivo
Procedure, shortened: (§3)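 Single 1,500 mg i.v. infusion over 60 min, eight subjects per renal-function group (creatinine clearance by Cockcroft-Gault at screening). Blood was sampled predose and at 1–48 h, and the plasma was stabilized 1:1 with 0.5 M MOPS pH 6.0, kept from light and frozen at −70°C. Parent and metabolite were measured by a validated bioanalytical method. Noncompartmental analysis: t1/2 = ln2/λz from ≥3 terminal points, Cmax/Tmax from raw data, ratio = AUC∞ metabolite/parent.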

Homo sapiens [5] = test: Drug metabolism in human with creatinine clearance of 30-49 ml/min assessed as RO4957463 Tmax at 1500 mg, iv administered as single dose; format: ADME, organism-based; conditions: in vivo; procedure, shortened: as §3
Homo sapiens [6] = test: Drug metabolism in human with creatinine clearance of 50-79 ml/min assessed as RO4957463 apparent half life at 1500 mg, iv administered as single dose; format: ADME, organism-based; conditions: in vivo; procedure, shortened: as §3
[7] = Total clearance in human with creatinine clearance of =< 30 ml/min at 1500 mg, iv administered as single dose after 60 mins after 60 mins; format: ADME, organism-based; conditions: in vivo; procedure, shortened: as §1
[8] = Apparent half-life in human with creatinine clearance of 30-49 ml/min at 1500 mg, iv administered as single dose; format: ADME, organism-based; conditions: in vivo; procedure, shortened: as §3
[9] = Cmax in human with creatinine clearance of 30-49 ml/min at 1500 mg, iv administered as single dose measured after 60 mins; format: ADME, organism-based; set-up: dose 1500 mg, route intravenous; conditions: in vivo; procedure, shortened: as §3
[10] = Volume of distribution at steady state in human with creatinine clearance of => 80 ml/min at 1500 mg, iv administered as single dose measured after 60 mins; format: ADME, organism-based; conditions: in vivo, read-out: Vdss; procedure, shortened: as §1
Homo sapiens [11] = test: Drug metabolism in human with creatinine clearance of 30-49 ml/min assessed as RO4957463 apparent half life at 1500 mg, iv administered as single dose; format: ADME, organism-based; conditions: in vivo; procedure, shortened: as §3
Homo sapiens [12] = test: Drug metabolism in human with creatinine clearance of =< 30 ml/min assessed as RO4957463 Cmax at 1500 mg, iv administered as single dose measured after 60 mins; format: ADME, organism-based; set-up: dose 1500 mg, route intravenous; conditions: in vivo, 1 h; procedure, shortened: as §3
Homo sapiens [13] = test: Drug excretion in human with creatinine clearance of 30-49 ml/min at 1500 mg, iv administered as single dose after 24 hrs; format: ADME, organism-based; conditions: in vivo; procedure, shortened: as §2
[14] = Volume of distribution at steady state in human with creatinine clearance of =< 30 ml/min at 1500 mg, iv administered as single dose measured after 60 mins; format: ADME, organism-based; conditions: in vivo, read-out: Vdss; procedure, shortened: as §1
[15] = Dose normalized excretion in human with creatinine clearance of 50-79 ml/min at 1500 mg, iv administered as single dose after 24 hrs; format: ADME, organism-based; conditions: in vivo, read-out: Activity; procedure, shortened: as §2
[16] = Renal clearance in human with creatinine clearance of 50-79 ml/min at 1500 mg, iv administered as single dose after 24 hrs; format: ADME, organism-based, Kidney; conditions: in vivo, read-out: CL_renal (converted)
Procedure, shortened: (§4)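 Single 1,500 mg i.v. infusion over 60 min, with 8 subjects per renal-function group (CL_CR by Cockcroft-Gault at screening). Urine was collected at 0–6, 6–12 and 12–24 h, volume and pH recorded, and aliquots mixed 1:1 with 0.5 M MOPS. Samples were frozen at −70°C, protected from light, and assayed by a validated method. CL_R = A_e24/AUC₂₄.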

Homo sapiens [17] = test: Drug excretion in human with creatinine clearance of => 80 ml/min at 1500 mg, iv administered as single dose after 24 hrs; format: ADME, organism-based; conditions: in vivo; procedure, shortened: as §2
[18] = Volume of distribution at steady state in human with creatinine clearance of 50-79 ml/min at 1500 mg, iv administered as single dose measured after 60 mins; format: ADME, organism-based; conditions: in vivo, read-out: Vdss; procedure, shortened: as §1
[19] = Dose normalized excretion in human with creatinine clearance of => 80 ml/min at 1500 mg, iv administered as single dose after 24 hrs; format: ADME, organism-based; conditions: in vivo, read-out: Activity; procedure, shortened: as §2
Homo sapiens [20] = test: Drug metabolism in human with creatinine clearance of =< 30 ml/min assessed as RO4957463 apparent half life at 1500 mg, iv administered as single dose; format: ADME, organism-based; conditions: in vivo; procedure, shortened: as §3
[21] = Renal clearance in human with creatinine clearance of =< 30 ml/min at 1500 mg, iv administered as single dose after 24 hrs; format: ADME, organism-based, Kidney; conditions: in vivo, read-out: CL_renal (converted); procedure, shortened: as §4
Homo sapiens [22] = test: Drug metabolism in human with creatinine clearance of => 80 ml/min assessed as RO4957463 AUC (infinity) at 1500 mg, iv administered as single dose measured after 60 mins; format: ADME, organism-based; set-up: dose 1500 mg, route intravenous, time infinity; conditions: in vivo, 1 h; procedure, shortened: as §3
[23] = Cmax in human with creatinine clearance of =< 30 ml/min at 1500 mg, iv administered as single dose measured after 60 mins; format: ADME, organism-based; set-up: dose 1500 mg, route intravenous; conditions: in vivo; procedure, shortened: as §3
[24] = Volume of distribution at steady state in human with creatinine clearance of 30-49 ml/min at 1500 mg, iv administered as single dose measured after 60 mins; format: ADME, organism-based; conditions: in vivo, read-out: Vdss; procedure, shortened: as §1
[25] = Tmax in human with creatinine clearance of 30-49 ml/min at 1500 mg, iv administered as single dose; format: ADME, organism-based; conditions: in vivo; procedure, shortened: as §1
[26] = Apparent half-life in human with creatinine clearance of =< 30 ml/min at 1500 mg, iv administered as single dose; format: ADME, organism-based; conditions: in vivo; procedure, shortened: as §3
Homo sapiens [27] = test: Ratio of RO4957463 AUC (infinity) to compound AUC (infinity) in human with creatinine clearance of 50-79 ml/min at 1500 mg, iv administered as single dose measured after 60 mins; format: ADME, organism-based; conditions: in vivo, 1 h; procedure, shortened: as §3
[28] = Volume of distribution in healthy human at 700 mg, iv administered as single dose; format: ADME, organism-based; conditions: in vivo
Homo sapiens [29] = test: Drug metabolism in human with creatinine clearance of 50-79 ml/min assessed as RO4957463 Tmax at 1500 mg, iv administered as single dose measured after 60 mins; format: ADME, organism-based; conditions: in vivo, 1 h; procedure, shortened: as §3
Homo sapiens [30] = test: Drug metabolism in human with creatinine clearance of => 80 ml/min assessed as RO4957463 Cmax at 1500 mg, iv administered as single dose measured after 60 mins; format: ADME, organism-based; set-up: dose 1500 mg, route intravenous; conditions: in vivo, 1 h; procedure, shortened: as §3
[31] = Tmax in human with creatinine clearance of => 80 ml/min at 1500 mg, iv administered as single dose; format: ADME, organism-based; conditions: in vivo; procedure, shortened: as §1
[32] = Renal clearance in human with creatinine clearance of 30-49 ml/min at 1500 mg, iv administered as single dose after 24 hrs; format: ADME, organism-based, Kidney; conditions: in vivo, read-out: CL_renal (converted); procedure, shortened: as §2

- Tmax [1]: 1.02 h
- Activity (Homo sapiens [2]): 1090 mg
- dose excreted at 24 h [3]: 62.6%
- Tmax (Homo sapiens [4]): 1.01 h
- Tmax (Homo sapiens [5]): 5 h
- t1/2 (Homo sapiens [6]): 5.02 h
- clearance [7]: 25.3 mL/min
- half-life [8]: 275 min
- Cmax [9]: 100 µg/mL
- Vd [10]: 18.8 L
- t1/2 (Homo sapiens [11]): 8.32 h
- Cmax (Homo sapiens [12]): 9.63 µg/mL
- Activity (Homo sapiens [13]): 939 mg
- Vd [14]: 16.4 L
- dose excreted at 24 h [15]: 72.6%
- CL renal at 24 h [16]: 61.3 mL/min
- Activity (Homo sapiens [17]): 862 mg
- Vd [18]: 16.2 L
- dose excreted at 24 h [19]: 57.4%
- t1/2 (Homo sapiens [20]): 25.3 h
- CL renal at 24 h [21]: 9.83 mL/min
- AUC (Homo sapiens [22]): 18.5 µg·h/mL
- Cmax [23]: 116 µg/mL
- Vd [24]: 17.2 L
- Tmax [25]: 1 h
- half-life [26]: 476 min
- Ratio (Homo sapiens [27]): 0.12
- Vd [28]: 17 L
- Tmax (Homo sapiens [29]): 1 h
- Cmax (Homo sapiens [30]): 3.51 µg/mL
- Tmax [31]: 1 h
- CL renal at 24 h [32]: 33 mL/min
Structure (SMILES): C[C@@H](O)[C@H]1C(=O)N2C(C(=O)O)=C(S[C@H]3C[C@@H](C(=O)N4CC[C@H](NC(=O)CNC(=N)N)C4)N(C)C3)[C@H](C)[C@H]12 [TOMOPENEM]
